Assays:
[1] = target: T1, Galectin-3 (Homo sapiens, UniProt P17931); assay: Binding affinity to human galectin 3 assessed as relative affinity by surface plasma resonance analysis
Method in brief: (§1)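 Recombinant human Gal-3 amine-coupled to a CM5 chip (about 1000 RU) with an ethanolamine reference channel. Analytes were serially diluted in 0.01 M HEPES pH 7.4, 0.15 M NaCl and 0.005% P20, then run at 25 °C and 30 μL/min with 120 s association and 300 s dissociation, followed by 3 M MgCl2 regeneration. EC50 was taken from the fitted binding curve.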

[2] = target: T1, Galectin-3; assay: Binding affinity to human galectin 3 by surface plasma resonance analysis; method in brief: as §1
[3] = target: T1, Galectin-3; assay: Binding affinity to human galectin 3 assessed as relative affinity per sugar unit on cyclodextrin by surface plasma resonance analysis; method in brief: as §1
[4] = target: T1, Galectin-3; assay: Inhibition of human galectin 3 binding to human A549 cells incubated for 1 hr; assay type: cell-based
Method in brief: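 A549 cells were grown in plates, fixed, and blocked overnight at 4 °C with 3% BSA in PBS. Biotinylated Gal-3 (5 μg/ml), premixed with compound at 3–300 μM, was then added for 1 h at 4 °C. Bound Gal-3 was detected with streptavidin-HRP and TMB, stopped with 1 M HCl, and read at OD450. Percent inhibition came from a Gal-3 standard curve, and EC50 from a five-parameter asymmetric fit.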

T1 sequence (P17931 whole entry): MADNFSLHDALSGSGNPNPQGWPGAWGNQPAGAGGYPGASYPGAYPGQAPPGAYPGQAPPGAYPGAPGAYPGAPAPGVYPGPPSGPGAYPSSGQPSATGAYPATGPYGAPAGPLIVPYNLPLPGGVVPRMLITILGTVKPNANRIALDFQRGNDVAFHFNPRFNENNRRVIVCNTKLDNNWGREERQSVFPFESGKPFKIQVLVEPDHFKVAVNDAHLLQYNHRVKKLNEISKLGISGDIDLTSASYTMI

SMILES	relative binding affinity (RBA) [1]	EC50 [2] [µM]	relative binding affinity (RBA) [3]	EC50 [4] [µM]
[N-]=[N+]=NCCOCCOCCO[C@@H]1O[C@H](CO)[C@@H](O[C@@H]2O[C@H](CO)[C@H](O)[C@H](O)[C@H]2O)[C@H](O)[C@H]1O	< 1.47	–	–	–
CC(=O)N[C@H]1[C@@H](OCCOCCOCCn2cc(CCC(=O)NC[C@H]3O[C@@H]4O[C@H]5[C@H](O)[C@@H](O)[C@@H](O[C@H]6[C@H](O)[C@@H](O)[C@@H](O[C@H]7[C@H](O)[C@@H](O)[C@@H](O[C@H]8[C@H](O)[C@@H](O)[C@@H](O[C@H]9[C@H](O)[C@@H](O)[C@@H](O[C@H]%10[C@H](O)[C@@H](O)[C@@H](O[C@H]3[C@H](O)[C@H]4O)O[C@@H]%10CNC(=O)CCc3cn(CCOCCOCCO[C@H]4O[C@H](CO)[C@H](O)[C@H](O)[C@H]4NC(C)=O)nn3)O[C@@H]9CNC(=O)CCc3cn(CCOCCOCCO[C@H]4O[C@H](CO)[C@H](O)[C@H](O)[C@H]4NC(C)=O)nn3)O[C@@H]8CNC(=O)CCc3cn(CCOCCOCCO[C@H]4O[C@H](CO)[C@H](O)[C@H](O)[C@H]4NC(C)=O)nn3)O[C@@H]7CNC(=O)CCc3cn(CCOCCOCCO[C@H]4O[C@H](CO)[C@H](O)[C@H](O)[C@H]4NC(C)=O)nn3)O[C@@H]6CNC(=O)CCc3cn(CCOCCOCCO[C@H]4O[C@H](CO)[C@H](O)[C@H](O)[C@H]4NC(C)=O)nn3)O[C@@H]5CNC(=O)CCc3cn(CCOCCOCCO[C@H]4O[C@H](CO)[C@H](O)[C@H](O)[C@H]4NC(C)=O)nn3)nn2)O[C@H](CO)[C@H](O)[C@@H]1O	1070	1.37	153	1.5
CC(=O)N[C@H]1[C@@H](OCCOCCOCCn2cc(CCC(=O)NC[C@H]3O[C@@H]4O[C@H]5[C@H](O)[C@@H](O)[C@@H](O[C@H]6[C@H](O)[C@@H](O)[C@@H](O[C@H]7[C@H](O)[C@@H](O)[C@@H](O[C@H]8[C@H](O)[C@@H](O)[C@@H](O[C@H]9[C@H](O)[C@@H](O)[C@@H](O[C@H]%10[C@H](O)[C@@H](O)[C@@H](O[C@H]3[C@H](O)[C@H]4O)O[C@@H]%10CNC(=O)CCc3cn(CCOCCOCCO[C@H]4O[C@H](CO)[C@H](O)[C@H](O[C@@H]%10O[C@H](CO)[C@H](O)[C@H](O)[C@H]%10O)[C@H]4NC(C)=O)nn3)O[C@@H]9CNC(=O)CCc3cn(CCOCCOCCO[C@H]4O[C@H](CO)[C@H](O)[C@H](O[C@@H]9O[C@H](CO)[C@H](O)[C@H](O)[C@H]9O)[C@H]4NC(C)=O)nn3)O[C@@H]8CNC(=O)CCc3cn(CCOCCOCCO[C@H]4O[C@H](CO)[C@H](O)[C@H](O[C@@H]8O[C@H](CO)[C@H](O)[C@H](O)[C@H]8O)[C@H]4NC(C)=O)nn3)O[C@@H]7CNC(=O)CCc3cn(CCOCCOCCO[C@H]4O[C@H](CO)[C@H](O)[C@H](O[C@@H]7O[C@H](CO)[C@H](O)[C@H](O)[C@H]7O)[C@H]4NC(C)=O)nn3)O[C@@H]6CNC(=O)CCc3cn(CCOCCOCCO[C@H]4O[C@H](CO)[C@H](O)[C@H](O[C@@H]6O[C@H](CO)[C@H](O)[C@H](O)[C@H]6O)[C@H]4NC(C)=O)nn3)O[C@@H]5CNC(=O)CCc3cn(CCOCCOCCO[C@H]4O[C@H](CO)[C@H](O)[C@H](O[C@@H]5O[C@H](CO)[C@H](O)[C@H](O)[C@H]5O)[C@H]4NC(C)=O)nn3)nn2)O[C@H](CO)[C@H](O)[C@@H]1OC1O[C@H](CO)[C@H](O)[C@H](O)[C@H]1O (stereo not given in full)	464	3.16	66.4	10.5

More lines, now with the values ahead:

relative binding affinity (RBA) [1]	EC50 [2] [µM]	relative binding affinity (RBA) [3]	EC50 [4] [µM]	SMILES
58.1	25.3	8.29	23.5	O=C(CCc1cn(CCOCCOCCO[C@@H]2O[C@H](CO)[C@@H](O[C@@H]3O[C@H](CO)[C@H](O)[C@H](O)[C@H]3O)[C@H](O)[C@H]2O)nn1)NC[C@H]1O[C@@H]2O[C@H]3[C@H](O)[C@@H](O)[C@@H](O[C@H]4[C@H](O)[C@@H](O)[C@@H](O[C@H]5[C@H](O)[C@@H](O)[C@@H](O[C@H]6[C@H](O)[C@@H](O)[C@@H](O[C@H]7[C@H](O)[C@@H](O)[C@@H](O[C@H]8[C@H](O)[C@@H](O)[C@@H](O[C@H]1[C@H](O)[C@H]2O)O[C@@H]8CNC(=O)CCc1cn(CCOCCOCCO[C@@H]2O[C@H](CO)[C@@H](O[C@@H]8O[C@H](CO)[C@H](O)[C@H](O)[C@H]8O)[C@H](O)[C@H]2O)nn1)O[C@@H]7CNC(=O)CCc1cn(CCOCCOCCO[C@@H]2O[C@H](CO)[C@@H](O[C@@H]7O[C@H](CO)[C@H](O)[C@H](O)[C@H]7O)[C@H](O)[C@H]2O)nn1)O[C@@H]6CNC(=O)CCc1cn(CCOCCOCCO[C@@H]2O[C@H](CO)[C@@H](O[C@@H]6O[C@H](CO)[C@H](O)[C@H](O)[C@H]6O)[C@H](O)[C@H]2O)nn1)O[C@@H]5CNC(=O)CCc1cn(CCOCCOCCO[C@@H]2O[C@H](CO)[C@@H](O[C@@H]5O[C@H](CO)[C@H](O)[C@H](O)[C@H]5O)[C@H](O)[C@H]2O)nn1)O[C@@H]4CNC(=O)CCc1cn(CCOCCOCCO[C@@H]2O[C@H](CO)[C@@H](O[C@@H]4O[C@H](CO)[C@H](O)[C@H](O)[C@H]4O)[C@H](O)[C@H]2O)nn1)O[C@@H]3CNC(=O)CCc1cn(CCOCCOCCO[C@@H]2O[C@H](CO)[C@@H](O[C@@H]3O[C@H](CO)[C@H](O)[C@H](O)[C@H]3O)[C@H](O)[C@H]2O)nn1
< 1.47	–	–	–	CC(=O)N[C@H]1[C@@H](OCCOCCOCCN=[N+]=[N-])O[C@H](CO)[C@H](O)[C@@H]1O
< 1.47	–	–	–	CC(=O)N[C@H]1[C@@H](OCCOCCOCCN=[N+]=[N-])O[C@H](CO)[C@H](O)[C@@H]1O[C@@H]1O[C@H](CO)[C@H](O)[C@H](O)[C@H]1O
